Hits are enriched below; roughly 3.3% of the tested compounds scored in any of these assays.
Statin myotox sup – suppression of simvastatin myotoxicity; C2C12 myotubes + simvastatin, ATP luminescence, 48 h; scaled: DMSO 0, geranylgeraniol control 100; rescue of ATP level, % at 7.49 µM; 0.78% of 330,000 active; AID 602340;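 active means mean ATP rescue above about 67%, or every replicate alone reaching that limit, limit read from the data, passing the limit was not always enough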;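 further: myotubes were challenged with 10 µM simvastatin during compound exposure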
FGF22 binding – shifts melting point of recombinant human FGF22; Q9HCT0; recombinant FGF22 thermal shift, SYPRO orange fluorescence; percent of sucrose octasulfate shift, DMSO zero; activity (Tm shift, normalised), % at 9.99 µM; 1.5% of 340,000 active; AID 651658;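 active means mean Tm shift, scaled 0 neutral to 100 positive control, at about 1.3% or above, every replicate too, limit read from the data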
XiGFP reactiv – activators of X-chromosome reactivation in mouse fibroblasts. XiGFP mouse fibroblasts, % GFP-positive cells imaging, 3 d; cells co-treated with 5-aza-dC sensitizer; scaled so ellipticine positive control = 100%. activation, % at 7.58 µM. 0.055% of 360,000 active;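 active means mean normalized replicate activation at least 10% and every replicate at or above 10%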
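System: SV40-immortalized XiGFP fibroblast cells, line 68-5-11 / Incubation: 3-day compound exposure, then 15 min fixation at room temperature / Compound: single concentration per compound, delivered by pin transfer / Buffer or medium: DMEM plus 5-aza-dC sensitizer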
PglD DTNB – PglD (C. jejuni) enzyme inhibition | purified PglD enzyme, DTNB colorimetric CoA detection | inhibition, % at 12.5 µM | 0.098% of 360,000 active; in the data active means inhibition above about 16%, passing the limit was not always enough
DENV2 CPE – DENV2-induced cell death inhibition | DENV2-infected cells, cytopathic effect rescue, plate reader | CPE inhibition, % at 9.99 µM | AID 651640 | 1.7% of 350,000 active; in the data active means CPE inhibition above about 20%, passing the limit was not always enough; tested in BHK-21 cells
E-selectin induc – E-selectin induction on HUVECs; activation, % at 7.58 µM; P16581; 0.37% of 260,000 active; HUVEC E-selectin immunofluorescence imaging; normalized: neutral wells 0, TNF-alpha wells 100;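 active means mean E-selectin-positive cell signal at least 10% of the positive control, reached in at least 60% of replicates, without over 20% cell loss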
Target sequence (P16581 whole entry, looked up): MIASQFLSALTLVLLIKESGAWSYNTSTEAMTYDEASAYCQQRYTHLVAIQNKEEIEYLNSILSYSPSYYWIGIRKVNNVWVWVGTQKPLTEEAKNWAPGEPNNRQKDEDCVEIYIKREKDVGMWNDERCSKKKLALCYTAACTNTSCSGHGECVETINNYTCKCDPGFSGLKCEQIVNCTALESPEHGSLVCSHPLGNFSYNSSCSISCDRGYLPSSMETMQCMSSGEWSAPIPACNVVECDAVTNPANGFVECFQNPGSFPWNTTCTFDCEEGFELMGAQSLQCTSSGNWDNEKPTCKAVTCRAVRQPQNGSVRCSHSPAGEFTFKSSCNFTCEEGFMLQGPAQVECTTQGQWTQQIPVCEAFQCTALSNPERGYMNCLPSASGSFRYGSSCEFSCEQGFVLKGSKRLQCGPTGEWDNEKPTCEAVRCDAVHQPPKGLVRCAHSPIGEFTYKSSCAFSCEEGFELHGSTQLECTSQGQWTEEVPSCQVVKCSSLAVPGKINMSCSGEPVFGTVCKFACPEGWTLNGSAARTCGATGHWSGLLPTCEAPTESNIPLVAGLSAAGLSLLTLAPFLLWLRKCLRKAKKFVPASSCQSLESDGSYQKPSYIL
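Assay system: HUVEC, human umbilical vein endothelial cells / Amount: 3,000 HUVEC/well / Controls: TNF-alpha positive control, DMSO neutral control / Compound dosing: single concentration / Medium: EGM-2 over gelatin coat / Evaluation: percent E-selectin-positive cells / Signal: immunofluorescence imaging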
A number is an active result; 0 = inactive; ? = inconclusive; - = no result shown.

SMILES	Statin myotox sup	FGF22 binding	XiGFP reactiv	PglD DTNB	DENV2 CPE	E-selectin induc
COc1ccc([Si](C)(C)[C@@H]2[C@@H](CCO)O[C@]3(C(=O)N(Cc4ccccc4)c4ccc(N5CCOC5=O)cc43)[C@H]2C)cc1	-	0	-	0	0	-
Cc1cc(=O)n2c(C)n[nH]c2n1	120	-	-	0	-	-
COc1cccc(-c2ccc([C@H]3[C@@H](CO)N4C(=O)CN(C(=O)C5CCOCC5)C[C@@H]34)cc2)c1	-	-	0	-	33	0
Cc1noc(C)c1NC(=O)Nc1ccc2c(c1)C(=O)N([C@H](C)CO)C[C@@H](C)[C@H](CN(C)S(=O)(=O)c1ccccc1)O2	-	-	0	-	-	0
C[C@@H]1CN([C@H](C)CO)C(=O)c2cc(-c3ccccc3F)cnc2O[C@@H]1CN(C)C(=O)C1CCC1	0	0	0	0	0	0
COc1cc2c3c(c1OC)-c1cc4c(cc1CC3(C#N)N(C(=O)c1ccccc1)CC2)OCO4 (stereo not given)	-	43.0	0	-	0	0
O=C(CC1CC1)Nc1ccc2c(c1)[C@H]1C[C@@H](CC(=O)N3CCCCC3)O[C@H](CO)[C@H]1O2	0	0	0	0	0	0
NC(CC(=O)O)c1cccc(OCc2ccccc2)c1 (stereo not given)	66	-	-	0	-	-
O=C(Cc1coc(-c2ccc(F)cc2)n1)Nc1ccccc1	106	-	-	0	-	-
CCn1nc(CC(=O)O)c2ccccc2c1=O	0	43.7	0	-	0	185.1
COc1ccc(C(=O)N2CCNC(=O)C2CC(=O)Nc2cccc(Cl)c2Cl)cc1 (stereo not given)	0	0	0	0	88.8	0
CNC[C@H]1Oc2c(NC(=O)Nc3ccc4c(c3)OCO4)cccc2C(=O)N([C@H](C)CO)C[C@H]1C	0	0	0	0	?	0
C[C@H](O)C#Cc1cnc2c(c1)C(=O)N([C@H](C)CO)C[C@H](C)[C@@H](CN(C)C(=O)c1ccccc1)O2	0	0	0	0	0	0
C[C@H](CO)N1C[C@H](C)[C@H](CN(C)S(=O)(=O)c2ccc(Cl)cc2)Oc2c(NC(=O)C3CCCCC3)cccc2C1=O	0	0	0	0	0	36
O=C(Nc1ccccc1)N1CC(=O)N2[C@H](CO)[C@@H](c3ccc(-c4ccc(F)cc4)cc3)[C@H]2C1	-	-	0	-	-	-
CN(CC(=O)NCCc1ccc(S(N)(=O)=O)cc1)c1ccccc1	-	43	0	-	0	-
Cc1ccc(S(=O)(=O)N[C@@H]2C=C[C@@H](CC(=O)NCc3ccncn3)O[C@H]2CO)cc1	0	0	0	0	0	0
CC(C)(C)[S@@](=O)N1Cc2cc(C(=O)NCCc3ccncc3)nc(-c3cccc(-c4ccccc4)c3)c2[C@H]1CCO	-	0	0	-	0	0
COc1cc(NC(=O)c2ccccc2)c(OC)cc1Cl	130	-	-	0	-	-
Cc1ccc2c(c1)sc(C)[n+]2CCCS(=O)(=O)[O-]	0	43	0	0	0	0
O=C(Nc1ccc2c(c1)OCO2)N1[C@@H]2CNC[C@H]1C2c1ccc(/C=C/c2ccccc2)cc1 (stereo not given in full)	-	-	0	-	79.2	0
COCCNC(=O)[C@@]1(Cc2ccccc2)C=C[C@@H](C)N1C(C)=O	121	0	0	0	0	0
COc1ccc(NC(=O)Nc2cccc3c2O[C@H](CN(C)S(=O)(=O)c2ccccc2)[C@H](C)CN([C@H](C)CO)C3=O)cc1	0	0	0	0	0	0
C=C[C@@H]1c2c(F)cccc2N(S(=O)(=O)c2ccc(C)cc2)[C@H](c2ccc(C(=O)OC)cc2)C1(C#N)C#N	126	0	0	0	0	0
C[C@H](CO)N1C[C@H](C)[C@@H](CN(C)C(=O)Nc2ccccc2)Oc2c(NS(=O)(=O)c3cccs3)cccc2C1=O	0	0	0	0	0	0
SMILES	Statin myotox sup	FGF22 binding	XiGFP reactiv	PglD DTNB	DENV2 CPE	E-selectin induc
COc1ccc(C(=O)N2CC(c3ccccc3)CC2=O)cc1 (stereo not given)	-	0	0	-	0	82.9
CCCn1c(-c2ccc[nH]c2=O)nc2cc(C)c(C)cc21	-	0	0	-	25	-
Cc1c(C#N)c(NC(=O)CCl)n(Cc2ccccc2)c1C	0	0	0	0	0	-
CN(C)c1ccc(C=c2c3ccccc3n3c2cc(-c2ccccc2)[n+]3C)cc1	-	0	0	-	0	139.7
COC(=O)N1C(=O)[C@](c2ccsc2)(C(C)C)N1C(=O)OC	0	0	0	0	48	0
O=C(c1ccccc1)N1CC2(C1)[C@@H](c1ccccc1)[C@@H](CO)N2Cc1ccccn1	-	0	0	-	21.0	0
C[C@@H]1CN([C@@H](C)CO)C(=O)c2cc(C#CCN(C)C)cnc2O[C@H]1CN(C)C(=O)CN1CCOCC1	0	0	0	0	0	0
CN(C)/C=C/C(=O)c1ccc(N2CCN(c3ncc(C(F)(F)F)cc3Cl)CC2)cc1	134	-	-	0	-	-
C[C@H]1CCCCO[C@H](CN(C)S(=O)(=O)c2cccs2)[C@@H](C)CN([C@@H](C)CO)C(=O)c2cc(NC(=O)Nc3ccc(F)cc3)ccc2O1	0	0	0	0	0	0
CC(=O)c1cccc(N2C(=O)Nc3ccccc3N2O)c1	0	43	0	0	0	0
Cc1noc(C)c1NC(=O)Nc1ccc2c(c1)C(=O)N([C@@H](C)CO)C[C@H](C)[C@H](CN(C)C(=O)C1CCCCC1)OCCCC[C@@H](C)O2	-	0	0	0	0	0
CN1C(=O)c2cc(NC(=O)c3ccc(F)cc3)ccc2OC[C@@H]2O[C@H](CC(=O)NC3CCC3)CC[C@H]21	0	0	0	0	0	0
CC(C)(C)NC(=O)C(c1cccc2ccccc12)n1c(=O)c(-c2ccccc2)nc2ccccc21 (stereo not given)	-	0	0	-	27.1	0
COC(=O)C1=C(C)NC(=O)CC1c1ccc(C(=O)OC)cc1 (stereo not given)	0	-	-	0	-	-
O=C(Cc1ccccc1)N1CCN(C(=O)c2ccc([N+](=O)[O-])cc2)CC1	-	45	0	-	0	-
CS(=O)(=O)c1cccc(-c2csc(N3CCC(C(N)=O)CC3)n2)c1	0	43	0	0	-	0
CC1=Nc2ccc(Br)cc2C(c2ccccc2)N1CC(=O)NN (stereo not given)	-	43	0	-	0	0
Cc1ccc2oc(=S)n(C)c2c1	-	-	0	-	-	0
C#Cc1ccc([C@@H]2C=C(C(=O)OCC=C)O[C@H](OCC)[C@H]2CCCO)cc1	0	0	0	0	0	0
CN1C(=O)c2cccc3c(S(=O)(=O)NCc4ccco4)ccc1c23	110	-	-	0	-	-
Cc1ccc(S(=O)(=O)N(C)C[C@H]2Oc3c(NC(=O)Nc4ccccc4)cccc3C(=O)N([C@H](C)CO)C[C@@H]2C)cc1	0	0	0	0	0	0
